20 compounds from PubChem BioAssay can be followed below.

A number with no mark means an inactive call. Inconclusive results are not listed. Active and inactive are the calls of the source.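 How the source made its calls, unless noted: active means viability increase at or above a cutoff of the median across tested compounds plus 3 SD (cut at about 8.5% in these data, passing the limit was not always enough); inconclusive means some gains above the cutoff, reason not given; inactive means the rest.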

Assay [1] is described as follows: S. cerevisiae growth inhibition in permissive medium (OD615), pilot counter-assay for S. cerevisiae lifespan shortening project, permissive growth control (AID 705;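 active means growth inhibition above 25% in both replicates, a cutoff set 3 SD above the mean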). The following applies: OD615, 24 h, at 10 µM, active compounds read high. An outline of the steps: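 System: engineered DeaD yeast; Medium: permissive raffinose/galactose medium; Compound dosing: 10 µM single dose, 0.25% DMSO; Incubation: 4 h cell pre-growth, 24 h exposure at 30 °C; Technique: OD at 615 nm; Evaluation: growth inhibition from lowered OD615 after 24 h.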

Assay [2] is described as follows: S. cerevisiae growth inhibition in restrictive medium, OD615, pilot screen, restrictive growth control, yeast lifespan reduction project (AID 706;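 active means growth inhibition above a set limit, 3 SD over mean compound inhibition, in both replicates, cut at about 43% in these data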;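 further: modified DeaD lifespan yeast strain shifted to restrictive glucose medium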). The following applies: OD615, 48 h, at 10 µM, active compounds read high. Put shortly: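 Material: modified S. cerevisiae; buffer or medium: CSMM-D glucose medium; doses: one concentration, 10 µM final, 0.25% DMSO; incubation: 48 h compound exposure at 30 °C; detection: optical density at 615 nm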

The nature of assay [3]: doxorubicin toxicity protection in MRP-1 cells – H69AR cells, CellTiter-Glo, duplicate, MRP-1 activator project, pilot screen (AID 807).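 Further: compound pretreatment 18-22 h then 72 h combined with doxorubicin; 0% = doxorubicin alone and 100% = vehicle without doxorubicin.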 Particulars: H69AR viability with doxorubicin, CellTiter-Glo luminescence; at 10 µM; active compounds read high. (Cellular ATP, detected with luciferase, serves as a proxy for viable cell number.)
The nature of assay [4]: viability of PTEN-null HCT116 cells – cell-based, HCT116 clonal line, CellTiter-Glo, pilot screen (AID 824;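 active means viability at or below 27.92% in each of two runs, the all-compound median minus 4 SD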;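 further: 0% = 20 µM Hyamine control and 100% = vehicle cell control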). Particulars: HCT116 PTEN-deleted viability, 60 h, at 10 µM, active compounds read low.
Assay [5] in a line: RAM pathway blockade in budding yeast – dse1pr::URA3 reporter, 5-FOA selection, pilot screen (AID 869;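 active means inhibition over a set limit, the all-compound mean plus 3 SD, in both replicate runs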;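 further: 0% = DMSO wells with no growth and 100% = 10 µM 1-NA-PP1 with full growth; RAM network block rescues cells from 5-FOA so hits raise OD615 growth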). Particulars: S. cerevisiae dse1pr::URA3 5-FOA growth, OD615, 2 d; at 10 µM; active compounds read high; strain carries analog-sensitive mutant Cbk1 kinase.
Assay [6] is described as follows: RAM signaling pathway blockade in yeast – S. cerevisiae, Pdr1DBD-CYC8 efflux-inhibited sensitized strain, primary screen (AID 1298;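 active means RAM network inhibition above 8.4% in each of two replicates, 3 SD over the compound average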;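 further: 0% = DMSO untreated cells without growth and 100% = 10 µM 1-NA-PP1 full growth; higher means more yeast growth rescued from 5-FOA killing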). The following applies: S. cerevisiae cbk1-as DSE1-URA3 strain, 5-FOA growth OD615, 2 d; at 50 µM; active compounds read high.

`C(=C\CSc1nnnn1-c1ccccc1)/CSc1nnnn1-c1ccccc1`: the growth inhibition was -9.57% in assay [1] and -3.65% in assay [2]. For the same compound, the viability increase in assay [3] is -1.58%. The viability (usually a read-out of living cells in per cent, often relative to untreated cells) in assay [4] is 87.6%. Moreover, the inhibition (commonly the drop in the measured response relative to a control, in per cent) in assay [5] is 3.83%. Moreover, the RAM network inhibition in assay [6] was 10%.

On to `O=c1cc(NCc2ccco2)c2ccccc2o1`, for which the growth inhibition in assay [1] was -2.07%; in assay [2], -3.13%. Moreover, the viability increase in assay [3] is -4.38%. The viability in assay [4] was 96.7%. In addition, the inhibition in assay [5] was 1.84%. Besides, in assay [6], the RAM network inhibition was 1.33%.

As for `c1ccc(-n2nnnc2-n2ccnc2)cc1`, the values for the growth inhibition in assay [1] and in assay [2] were 3.38% and 1.55%, respectively. Moreover, in assay [3], the viability increase is -0.62%. Moreover, in assay [4], the viability was 109%. In assay [5], the inhibition is 0.76%. In addition, the RAM network inhibition in assay [6] was 0.92%.

As for `CC(C)c1cc(=O)oc2c3c4c(cc12)CCCN4CCC3`, the growth inhibition was 0.175% in assay [1] and 9.32% in assay [2]. Further, the viability increase in assay [3] was -4.62%. In addition, the viability in assay [4] was 57.8%. Further, in assay [5], the inhibition is 1.84%. The RAM network inhibition in assay [6] is 3.62%.

Turning to `Fc1cccc(Cl)c1CSc1ncn[nH]1`, the figures for the growth inhibition in assay [1] and in assay [2] were -4.97% and 10.7%, respectively. In assay [3], the viability increase is 0.29%. Moreover, the viability in assay [4] was 85.6%. Also, in assay [5], the inhibition was 0.52%. Also, the RAM network inhibition in assay [6] was 2.05%.

Regarding `COc1cc2c(C(=O)N3CCN(Cc4ccc5c(c4)OCO5)CC3)cn(C)c(=O)c2cc1OC`, the values for the growth inhibition in assay [1] and in assay [2] were -8.34% and -4.51%, respectively. In addition, the viability increase in assay [3] was -6.92%. Moreover, the viability in assay [4] is 95.6%. Further, in assay [5], the inhibition is 0.85%. The RAM network inhibition in assay [6] is 1.29%.

On to `Cc1cccc(NC(=O)CS(=O)(=O)c2cn(C)c3ccccc23)c1C`, for which the results for the growth inhibition in assay [1] and in assay [2] were -8.09% and -5.75%, respectively. Moreover, in assay [3], the viability increase is -3.27%. Moreover, the viability in assay [4] was 96.5%. Also, the inhibition in assay [5] was 1.46%. For the same compound, in assay [6], the RAM network inhibition was 3.02%.

As for `Cc1ccc(S(=O)(=O)c2nc(-c3ccc(F)cc3)oc2SCC(=O)NCC2CCCO2)cc1` (stereo not given), the figures for the growth inhibition in assay [1] and in assay [2] were 8.03% and -4.51%, respectively. Moreover, the viability increase in assay [3] was -7.96%. The viability in assay [4] is 15.3% (active). In addition, the inhibition in assay [5] is 0.69%. Further, the RAM network inhibition in assay [6] was 10.9%.

Take `CS(=O)(=O)NCCSCc1ccc(Cl)cc1`: the growth inhibition was -8.71% in assay [1] and -3.54% in assay [2]. Also, the viability increase in assay [3] is -0.89%. For the same compound, the viability in assay [4] was 97.9%. Further, the inhibition in assay [5] was 1.62%. Also, the RAM network inhibition in assay [6] is 4.47%.

In the case of `CC(C)CC(NC(=O)C1CCCCC1)C(=O)NCc1ccccn1` (stereo not given), the growth inhibition in assay [1] is 1.21%; in assay [2] it was -10.9%. Moreover, the viability increase in assay [3] is -4.03%. For the same compound, the viability in assay [4] was 94.4%. For the same compound, in assay [5], the inhibition was 1.04%. For the same compound, in assay [6], the RAM network inhibition is -0.2%.

Regarding `CC(C)Cn1c(SCC#N)nc2ccccc2c1=O`, the growth inhibition in assay [1] was -0.35%; in assay [2], -14.3%. Besides, the viability increase in assay [3] is -1.74%. For the same compound, the viability in assay [4] is 88%. Also, the inhibition in assay [5] is 1.18%. Moreover, the RAM network inhibition in assay [6] was 5.88%.

As for `CCNc1nc(NCC)nc(OCCNS(=O)(=O)c2cc(C)ccc2C)n1`, the growth inhibition in assay [1] was 7.46%; in assay [2] it was 6.54%. The viability increase in assay [3] was -2.5%. Also, the viability in assay [4] was 95.3%. In addition, in assay [5], the inhibition is 0.235%. Moreover, the RAM network inhibition in assay [6] was 1.53%.

Regarding `C=C1c2ccc(C)cc2NC(=O)N1c1ccccc1`, the figures for the growth inhibition in assay [1] and in assay [2] were 3.26% and 8.36%, respectively. Moreover, the viability increase in assay [3] was -3.76%. The viability in assay [4] is 94.2%. In addition, in assay [5], the inhibition was 0.375%. For the same compound, the RAM network inhibition in assay [6] was 0.1%.

Turning to `CCn1cc(C(=O)NCCCOC)c2cc(OC)c(OC)cc2c1=O`, the growth inhibition was -10.7% in assay [1] and 0.745% in assay [2]. The viability increase in assay [3] was -2.42%. In addition, the viability in assay [4] was 104%. Moreover, the inhibition in assay [5] is 2.5%. Further, the RAM network inhibition in assay [6] was 3.59%.

With `CC(=O)N1CCN(S(=O)(=O)c2ccc(C)cc2)C1c1ccc(N(C)C)cc1` (stereo not given), the growth inhibition is 4.58% in assay [1] and 1.53% in assay [2]. The viability increase in assay [3] is -2.16%. Besides, in assay [4], the viability was 97.1%. In addition, the inhibition in assay [5] was 1.61%. In assay [6], the RAM network inhibition was 4.14%.

For the compound `COCCNC(=O)c1ccc2c(=O)n(CCOC)c(=O)[nH]c2c1`, the growth inhibition is -8.7% in assay [1] and -15.7% in assay [2]. For the same compound, in assay [3], the viability increase is -3.33%. The viability in assay [4] was 91.3%. Moreover, in assay [5], the inhibition is 0.805%. Moreover, the RAM network inhibition in assay [6] is 0.78%.

Turning to `COc1ccc(C)cc1NC(=O)CN(c1ccccc1)S(C)(=O)=O`, the figures for the growth inhibition in assay [1] and in assay [2] were -7.61% and -4.67%, respectively. In addition, the viability increase in assay [3] was -1.58%. Moreover, the viability in assay [4] was 96%. Moreover, in assay [5], the inhibition is 0.74%. Further, in assay [6], the RAM network inhibition is 5.82%.

Take `Cc1ccc(OCC(O)CN2CCN(c3ccccc3)CC2)cc1` (stereo not given): the growth inhibition in assay [1] was -3.02%; in assay [2] it was -2.13%. For the same compound, the viability increase in assay [3] is -0.7%. Also, in assay [4], the viability was 99.9%. Also, in assay [5], the inhibition is 1.23%. In addition, the RAM network inhibition in assay [6] is 7.87%.

With `Cc1oc(-c2cccc(Cl)c2)nc1CN1CCC(C(=O)N2CCN(c3ccccn3)CC2)CC1`, the growth inhibition in assay [1] was -5.81%; in assay [2], -1.31%. Further, in assay [3], the viability increase is -7.36%. For the same compound, the viability in assay [4] was 27% (active). Besides, the inhibition in assay [5] was 0.99%. For the same compound, the RAM network inhibition in assay [6] was 4.79%.

Consider `O=C(Oc1ccc(Cl)cc1)N1CCCCC1`, for which the growth inhibition in assay [1] is -8.34%; in assay [2], 3.42%. The viability increase in assay [3] is 0.94%. For the same compound, the viability in assay [4] was 103%. The inhibition in assay [5] is -0.1%. Also, the RAM network inhibition in assay [6] was 4.56%.
